TAAR1 ag: human TAAR1 agonists, primary screen, Fluo-8 calcium fluorescence, CHO RD-HGA16 cells; Trace amine-associated receptor 1 (Homo sapiens), Q96RJ0; actives 0.99% (n = 360,000); AID 624467, 2012; activation, % at 3 µM; vehicle wells 0%, saturating PEA agonist 100%;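 active means activation above the mean activation of all test compounds in the run plus 3 SD, cut at about 38% in these data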
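Assay system – CHO-derived RD-HGA16 cells with stable Gα16 and human TAAR1 · Compound dosing – one-point dosing at 3 µM (nominal) · Incubation – 17-24 h seeding, 75 min 37 °C dye, 30 min RT · Measured by – kinetic Fluo-8 calcium fluorescence · Control set – DMSO vehicle as 0%, PEA at EC100 as 100% · Repeats – single well for each compound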
OX1R antag-1: OX1R (HCRTR1) antagonists, primary screen, fluorescence, CHO/OX1R cells, Fluo-8 calcium, orexin A | Orexin/Hypocretin receptor type 1 (Homo sapiens), O43613 | Fluo-8 calcium fluorescence | inhibition, % at 5 µM | actives 0.43% (n = 330,000) | AID 434989, 2010;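 active means inhibition above its plate's threshold, mean inhibition of all tested compounds on the plate plus 3 SD, cut at about 37% in these data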
Target sequence (O43613 whole entry, looked up): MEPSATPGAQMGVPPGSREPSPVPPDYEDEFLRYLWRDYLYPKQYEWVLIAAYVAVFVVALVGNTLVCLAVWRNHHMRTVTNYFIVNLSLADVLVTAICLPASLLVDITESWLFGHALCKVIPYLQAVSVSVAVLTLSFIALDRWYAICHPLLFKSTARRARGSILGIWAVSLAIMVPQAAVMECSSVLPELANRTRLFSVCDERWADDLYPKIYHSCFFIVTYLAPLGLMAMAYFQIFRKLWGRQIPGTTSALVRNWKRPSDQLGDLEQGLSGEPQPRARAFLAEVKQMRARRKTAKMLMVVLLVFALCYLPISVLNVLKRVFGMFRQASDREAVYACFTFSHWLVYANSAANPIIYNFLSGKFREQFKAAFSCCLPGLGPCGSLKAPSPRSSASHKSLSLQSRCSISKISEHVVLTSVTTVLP
GPR7 antag: GPR7 receptor antagonists, primary screen, cell-based, fluorescence, single concentration. Neuropeptides B/W receptor type 1 (Homo sapiens), P48145. actives 1.1% (n = 290,000). GPR7-expressing cells, fluorescence antagonist assay. inhibition, % at 4.4 µM. AID 1861, 2009; in the data active means inhibition above about 16%, passing the limit was not always enough;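 further: cells stimulated with the agonist NPW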
CHO parental Ca: ATP-evoked calcium signal inhibitors, parental CHO, primary screen, counter-screen for OX1R antagonist project, cell-based, fluorescence, Fluo-8 calcium dye | inhibition, % at 5.6 µM | actives 0.63% (n = 330,000) | parental CHO-K1, ATP-induced calcium, Fluo-8 fluorescence | AID 463079, 2010;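 active means inhibition above that plate's mean sample inhibition plus 3 SD, cut at about 26% in these data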
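Test system: untransfected parental CHO cell line. Compound: one dose, 5.6 µM nominal. Detection: intracellular calcium via Fluo-8 no-wash fluorescent dye. Measure: % inhibition. Benchmarks: ATP-challenged DMSO wells low, unchallenged DMSO wells high.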
TAAR1 antagonist: human TAAR1 antagonists, primary screen, Fluo-8 calcium fluorescence, CHO RD-HGA16 cells. antagonist. actives 1.5% (n = 360,000). inhibition, % at 3 µM. Trace amine-associated receptor 1 (Homo sapiens), Q96RJ0;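 active means inhibition above a per-plate cutoff, the mean inhibition of test compounds on that plate plus 3 SD, cut at about 49% in these data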
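System: CHO RD-HGA16 cells bearing hTAAR1. Reagent: EC80 β-phenethylamine stimulus. Schedule: seeding 17-24 h prior, 75-min 37 °C, 30-min RT dye loading. Signal: Fluo-8 intracellular calcium dye fluorescence, real-time kinetic reads. Read-out: % inhibition from peak post-agonist over basal fluorescence ratio. Benchmarks: vehicle wells and EC80 agonist wells. Replicates: n of 1.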
OX1R antag-2: antagonists of human orexin 1 receptor (OX1R) | Orexin/Hypocretin receptor type 1 (Homo sapiens), O43613 | OX1R-expressing cells, FRET antagonist read-out | inhibition, % at 6.6 µM | actives 1.8% (n = 330,000) | AID 485270, 2010; in the data active means inhibition mostly above about 38%, no sharp cut-off; inactive means mostly below about 40%
Numbers stand for hits; n = inactive; x = no result given. In the library only some 4.5% were active in any assay of this set; here they are far more common.

SMILES	TAAR1 ag	OX1R antag-1	GPR7 antag	CHO parental Ca	TAAR1 antagonist	OX1R antag-2
CCN(CC(=O)Nc1c(F)cccc1F)C(=O)CSc1ccc(F)cc1	n	n	x	n	n	n
COc1cc(C[C@@H](C)[C@@H](C)Cc2ccc(O)c(OC)c2)ccc1O	n	n	x	n	n	n
O=C(CSc1ccc2c(c1)OCCO2)N1CCN(c2ccccc2O)CC1	n	x	x	x	n	x
O=C(COC(=O)c1ccc(O)cc1)Nc1ccc(Cl)cc1	41	n	n	n	n	n
NC(=S)N1OC[C@@H]2COc3ccc4ccccc4c3[C@@H]21	n	n	16	n	n	n
CCCCCCCCCC(=O)NNC(=O)c1c(O)c2ccccc2n(CC)c1=O	n	n	n	n	n	n
C=CCNC(=O)c1ccc(Sc2ccccc2)c([N+](=O)[O-])c1	n	n	n	n	n	n
O=S(=O)(Nc1ccncc1Cl)c1cc(Cl)ccc1Cl	n	n	20	n	n	n
Cc1ccc(N(CC(=O)NCc2ccc3c(c2)OCO3)S(=O)(=O)c2c(C)noc2C)cc1	n	n	n	n	n	60
Oc1ccccc1/C=N/Nc1nccnc1Cl	41.5	n	n	n	n	n
O=C(N/C(=C/c1ccc(F)cc1)C(=O)N1CCOCC1)c1ccco1	n	x	x	x	n	x
O=[N+]([O-])c1ccc(NCCCc2ccccc2)cc1	n	x	x	x	52	x
COc1cccc(CNC(=O)c2ccc(S(=O)(=O)N3CCCC3)cc2)c1	n	n	n	n	n	n
COc1ccc(C(=O)NC(=S)NNC(=O)c2ccco2)cc1	n	n	n	n	n	n
COc1ccc(CN2CC[C@H]3C=CC[C@@H](C(=O)NCCc4ccccc4)[C@H]3C2=O)cc1OC	n	n	x	n	n	70
Cc1cc(Nc2ccccc2)nc(N2CCOCC2)n1	41	n	n	n	n	n
COC(=O)c1ccc(NC(=O)COc2ccc3c(c2)OCO3)cc1	n	n	n	n	n	n
O=C(NN=C1c2ccccc2-c2ccccc21)c1ccccc1Br	n	n	n	n	n	48.9
CCC(=O)N1CCCC(C)(C(=O)Nc2nccc3cccnc23)C1 (centres undefined)	n	x	x	x	n	x
CCN(CC)c1ccc(/C=c2\sc3nc4ccccc4n3c2=O)c(O)c1	n	x	n	x	64.0	x
Cc1n[nH]c(=O)c2c(NC(=O)CSc3nc4ccccc4c(=O)n3-c3ccc(OC(F)F)cc3)oc(C)c12	n	n	x	n	n	76
C[C@@H]1CCCCO[C@H](CN(C)C(=O)C2CCCCC2)[C@@H](C)CN([C@H](C)CO)C(=O)c2cc(N(C)C)ccc2O1	n	x	x	x	n	x
CC(C)C(NS(=O)(=O)c1cccc2nsnc12)C(=O)NC1CCCCC1C (centres undefined)	x	n	n	n	x	46
CC(NC(=O)COC(=O)c1cc([N+](=O)[O-])ccc1N1CCOCC1)c1ccccc1 (centres undefined)	n	n	n	n	n	51
CC(=O)/C(N=Nc1ccc(C(=O)O)cc1[N+](=O)[O-])=C(\C)O	n	n	n	n	n	40.6
SMILES	TAAR1 ag	OX1R antag-1	GPR7 antag	CHO parental Ca	TAAR1 antagonist	OX1R antag-2
Cc1ccc(C(C)C)c(OCC(O)CN2CCc3ccccc3C2)c1 (centres undefined)	n	n	n	30.1	n	n
CCN(CC)S(=O)(=O)c1cc(NC(=O)c2cc(-c3ccccn3)nc3ccccc23)ccc1C	n	n	n	n	55	n
O=C(Nc1c(-c2ccc3c(c2)OCO3)[nH][nH]c1=O)c1cccc(C(F)(F)F)c1	n	x	x	x	n	x
CCOc1ccc(Nc2nc(Cc3nnc(SCC(=O)c4ccc(C)c(C)c4)o3)cs2)cc1	n	n	n	29	n	n
Cc1ccc(S(=O)(=O)N(C)c2ccc(OCC(=O)Nc3nc4ccccc4s3)cc2)cc1	n	n	n	n	n	57
CCCc1ccc(-c2cc(NC(=O)Cc3c(C)[nH]c4ccccc34)ccc2Nc2cccnc2)cc1	n	x	x	x	n	x
CN(C)Cc1c(O)ccc2cc(-c3nc4ccccc4n3C)c(=O)oc12	n	n	n	n	n	43.3
Cc1cccc(OCc2nnc(SCC(=O)Nc3ccc(C)c(C)c3)o2)c1	n	n	n	n	54	n
CC(C)c1ccc(CNc2ccc([N+](=O)[O-])cn2)cc1	n	n	n	n	n	n
Cc1cc(C)nc(CCNC(=O)c2cc(COc3c(F)cccc3F)on2)n1	n	n	n	n	n	n
CCCCc1c(-c2ccc(F)cc2F)ncn1CCc1ccccc1OC	n	x	x	x	n	x
COc1cccc(CNC(=O)c2ccc(NC(=O)C3=CSCCO3)cc2)c1	n	n	n	n	n	n
Cn1c(CSCc2ccccc2)nnc1SCC(=O)Nc1nccs1	n	n	n	n	n	n
Cc1cccc(OCCCCc2c(C)n[nH]c2C)c1C	n	n	n	43	n	n
O=C(NCc1ccc(OC(F)(F)F)cc1)C1CCC(=O)N(C2CC2)C1 (centres undefined)	n	x	n	x	n	x
COc1ccc(/C=C(/C(=O)c2cccs2)N2C=CC=CC2=C(C#N)C#N)cc1	n	x	n	x	56.0	x
COc1ccc(N/C(N)=N/c2nc(C)cc(C)n2)cc1	n	x	x	x	55.0	x
CN(C(=O)c1cccc(NC(=O)Cc2ccc(NC(=O)C3CCN(C(=O)C4CCCCC4)CC3)cc2)c1)C1CC1	n	x	x	x	n	x
O=C(CN1C(=O)/C(=C/c2ccccc2F)Sc2ccccc21)NCC1CCCO1 (centres undefined)	n	n	n	n	n	66.2
CC(C)NS(=O)(=O)c1cccc2nsnc12	n	n	n	n	n	72
COc1cccc(C(c2nnnn2CCc2ccccc2)N2CCN(c3ccccc3)CC2)c1OC (centres undefined)	n	n	n	n	n	n
COc1ccccc1C1=CC(=O)C[C@H](c2ccc(Cl)cc2)C1	n	n	x	n	50	n

Screening data as filed in PubChem.
